Converted amounts (≈) assume the structure as drawn. The source made the active and inactive calls. The calls are words filed in the database; no cut-off is given here.
Columns and labels:
[1] = test system: Candida albicans; test: (§1) Antifungal activity against Candida albicans ATCC 90028 infected in Galleria mellonella larvae infected with 20 uM compound pre-treated cell suspensions assessed as reduction in fungal cell nodules in dark for 144 hrs at 30 degC and measured every 24 hrs by hematoxylin and eosin staining-based light microscopic analysis; type: functional, organism-based
[2] = test system: CCRF-CEM; test: Antiproliferative activity against human CCRF-CEM cells assessed as cell viability at 25 uM after 72 hrs by MTT assay; type: functional; details: read-out: Activity
Procedure, shortened: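 MTT viability assay in CCRF-CEM and MCF-7 cells after 72 h exposure at 25, 50, 100 and 200 µM. Results are relative to control cells without inhibitor in 0.5% DMSO. Done in triplicate; values are means ± SD of three independent experiments.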

[3] = In-vitro chitinolytic activity of the compound assessed as p-nitrophenyl release from N-acetyl-beta-D-glucosaminide at 20 uM by chitinolytic activity assay; type: functional
[4] = test system: Candida albicans; test: Inhibition of biofilm formation of Candida albicans ATCC 90028 up to 20 uM […] by XTT assay; type: functional, organism-based
[5] = test system: Candida albicans; test: Antibiofilm activity in Candida albicans ATCC 90028 assessed as increase in chitin distribution within biofilm cells at 20 uM after 18 hrs by calcofluor white staining-based confocal laser scanning microscopic analysis; type: functional, organism-based
[6] = test system: Candida albicans; test: Growth inhibition of Candida albicans ATCC 90028 at 4 uM incubated for 48 hrs at 35 degC by broth microdilution method relative to control; type: functional; details: ATCC 90028, 48 h
[7] = test system: Candida albicans; test: Antibiofilm activity in Candida albicans ATCC 90028 assessed as cell membrane lysis at 20 uM after 18 hrs by acridine orange/ethidium bromide staining-based confocal laser scanning fluorescence microscopic analysis; type: functional, organism-based
Procedure, shortened: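 Unfixed biofilm cells were dual-stained in situ with acridine orange and ethidium bromide, each at 100 µg/mL. Confocal fluorescence and DIC imaging scored green AO nuclei, crescent-shaped chromatin, reddish-orange late apoptotic/necrotic cells and EB uptake, against untreated control biofilm. […]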

[8] = Toxicity in Galleria mellonella larvae infected with Candida albicans ATCC 90028 infected with 31 uM compound pre-treated cell suspensions assessed as survival incubated in dark for 144 hrs at 30 degC and measured every 24 hrs; type: organism-based; details: in vivo
[9] = test system: Candida albicans; test: Disruption of cell wall in Candida albicans SC5314 assessed as decrease in chitin level by measuring chitin mean staining index at 0.07 uM after 18 hrs by calcofluor white staining-based flow cytometric analysis (reference value: 496 +/- 51); type: functional
[10] = test system: Candida albicans; test: Growth inhibition of Candida albicans ATCC 90028 at 4 ug/ml incubated for 18 hrs at 35 degC by broth microdilution method relative to control; type: functional; details: ATCC 90028, 18 h, read-out: GI
[11] = test system: Candida albicans; test: Fungicidal activity against Candida albicans ATCC 90028 assessed as log reduction in cell viability at 10 uM in RPMI medium in absence of sorbitol; type: functional
[12] = test system: Candida albicans; test: Antibiofilm activity in Candida albicans ATCC 90028 assessed as late apoptotic morphological changes by measuring reddish-orange fluorescence at 20 uM after 18 hrs by acridine orange/ethidium bromide staining-based confocal laser scanning fluorescence microscopic analysis; type: functional, organism-based
[13] = test system: Candida albicans; test: Fungicidal activity against Candida albicans ATCC 90028 assessed as log reduction in cell viability at 10 uM in RPMI medium in presence of sorbitol; type: functional
[14] = test system: Candida albicans; test: Induction of apoptosis in Candida albicans ATCC 90028 protoplast assessed as late apoptotic cells at 20 uM after 48 hrs Annexin V-FITC/propidium iodide staining based flow cytometric analysis (reference value: 0.3 +/- 0.30%); type: functional
[15] = test system: MCF7; test: Antiproliferative activity against human MCF7 cells after 72 hrs by MTT assay; type: functional, cell-based; details: MCF7, 72 h
Procedure, shortened: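 EC50 was derived from a repeat 72 h MTT assay in CCRF-CEM or MCF-7 cells. It is the concentration killing 50% of tumour cells compared with control cells incubated without inhibitor in 0.5% DMSO.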

[16] = test system: Candida albicans; test: Induction of apoptosis in Candida albicans ATCC 90028 planktonic forms assessed as effect on DNA content of necrotic cells at 4 to 16 ug/ml by ethidium bromide staining based gel electrophoresis and confocal laser scanning microscopy; type: functional, organism-based
[17] = test system: Candida albicans; test: Antifungal activity against Candida albicans ATCC 90028 infected in Galleria mellonella larvae infected with 20 uM compound pre-treated cell suspensions assessed as cocoon formation incubated in dark for 144 hrs at 30 degC and measured every 24 hrs (reference value: 65%); type: organism-based
[18] = test system: Candida albicans; test: Fungicidal activity against Candida albicans ATCC 90028 assessed as reduction in cell viability in RPMI medium in presence of sorbitol; type: functional
[19] = test system: Candida albicans; test: as §1, with “31” for “20”, “larval hemocytes incubated” for “fungal cell nodules”; type: functional, organism-based
[20] = test system: Candida albicans; test: Induction of apoptosis in Candida albicans ATCC 90028 protoplast assessed as late apoptotic cells at 248 uM after 48 hrs Annexin V-FITC/propidium iodide staining based flow cytometric analysis (reference value: 0.3 +/- 0.30%); type: functional
[21] = test system: Candida albicans; test: Antibiofilm activity in Candida albicans ATCC 90028 assessed as increase in chitin distribution within biofilm cells at 248 uM after 18 hrs by calcofluor white staining-based confocal laser scanning microscopic analysis; type: functional, organism-based
[22] = test system: Candida albicans; test: as §1, with “31” for “20”, “fat body formation” for “fungal cell nodules”; type: functional, organism-based
[23] = In-vitro chitinolytic activity of the compound assessed as p-nitrophenyl release from N-acetyl-beta-D-glucosaminide at 248 uM by chitinolytic activity assay; type: functional
[24] = test system: Candida albicans; test: Induction of apoptosis in Candida albicans ATCC 90028 protoplast assessed as necrotic cells at 248 uM after 48 hrs Annexin V-FITC/propidium iodide staining based flow cytometric analysis (reference value: 0.33 +/- 0.20%); type: functional
[25] = test system: Candida albicans; test: Antifungal activity against Candida albicans ATCC 90028 infected in Galleria mellonella larvae infected with 31 uM compound pre-treated cell suspensions assessed as cocoon formation incubated in dark for 144 hrs at 30 degC and measured every 24 hrs (reference value: 65%); type: functional
[26] = test system: Candida albicans; test: as §1, with “31” for “20”; type: functional, organism-based
[27] = test system: Candida albicans; test: Inhibition of biofilm formation of Candida albicans ATCC 90028 at 248 uM […] by XTT assay; type: functional
[28] = test system: Candida albicans; test: Antifungal activity against Candida albicans ATCC 90028 infected in Galleria mellonella larvae infected with 31 uM compound pre-treated cell suspensions assessed as larvae survival incubated in dark for 144 hrs at 30 degC and measured every 24 hrs (reference value: 80%); type: functional
[29] = test system: Candida albicans; test: Induction of apoptosis in Candida albicans ATCC 90028 protoplast assessed as viable cells at 248 uM after 48 hrs Annexin V-FITC/propidium iodide staining based flow cytometric analysis (reference value: 96.38 +/- 2.05%); type: functional
[30] = test system: Candida albicans; test: Inhibition of biofilm formation of Candida albicans ATCC 90028 up to 248 uM […] by XTT assay; type: functional, organism-based
[31] = test system: Candida albicans; test: Induction of apoptosis in Candida albicans ATCC 90028 planktonic forms assessed as increase in DNA damage at 1 ug/ml by ethidium bromide staining based gel electrophoresis and confocal laser scanning microscopy; type: functional, organism-based

## CC(Cn1cnc2c1c(=O)n(C)c(=O)n2C)OCc1cn(CCCn2nc3c(Br)c(Br)c(Br)c(Br)c3n2)nn1 (stereo unspecified)
[1]
  Activity: Active
[2]
  viability at 25 µM: 0%
[3]
  Activity: 0.01 to 0.03 µmol/min
[4]
  inhibition: inactive
[5]
  Activity: Active
[6]
  MIC: 10 µM (≈ 7.94 µg/mL)
[7]
  Activity: Active
[8]
  survival at 24 h, 31 µM: 90 to 100%
[9]
  Activity_index: 53
[10]
  inhibition of growth at 4 µg/mL: 100%
[11]
  log(activity): 6.81
[12]
  Activity: Active
[13]
  log(activity): 6.74
[14]
  Activity: 0.22%
[15]
  EC50: 80 µM
[16]
  Activity: inactive
[17]
  Activity: 98%
[18]
  MFC: 10 µM

## CC(CN1c2ccccc2Sc2ccccc21)OC(=O)OC(C)Cn1cnc2c1c(=O)n(C)c(=O)n2C (stereo unspecified)
[19]
  Activity: Active
[2]
  viability at 25 µM: 22.1%
[20]
  Activity: 0.1%
[21]
  Activity: Active
[22]
  Activity: Active
[23]
  Activity: 0.01 to 0.03 µmol/min
[24]
  Activity: 95.9%
[6]
  MIC: 4 µM (≈ 2.09 µg/mL)
[8]
  survival at 24 h, 31 µM: 90 to 100%
[25]
  Activity: 98%
[10]
  inhibition of growth at 4 µg/mL: 100%
[26]
  Activity: Active
[27]
  inhibition at 248 µM: 61%
[28]
  survival at 31 µM: 95%
[29]
  Activity: 2.8%
[15]
  EC50: 80 µM
[30]
  inhibition: inactive
[31]
  Activity: inactive
